The source of these data is ChEMBL document CHEMBL3232705, “Discovery of isoquinolinone indole acetic acids as antagonists of chemoattractant receptor homologous molecule expressed on Th2 cells (CRTH2) for the treatment of allergic inflammatory diseases” (J Med Chem, 2014).

In general, pIC50 refers to −log10 of the IC50, conventionally taken in molar units. The low end stands for a large IC50, the high end for a small IC50. By bioavailability is commonly meant the share of a dose that reaches the circulation, judged against a reference dose that is usually intravenous. Lower therefore signals poor availability. Broadly, the Cmax is the maximum level reached in the sampled fluid or tissue. By inhibition in vivo is commonly meant the percentage by which the read-out fell short of the control.

pIC50: −log10 of the molar value. The source made the active and inactive calls. The calls are words filed in the database; no cut-off is given here.

Data set [1] has as its target T1, Prostaglandin D2 receptor 2 (Mus musculus, UniProt Q9Z2J6).
T1 sequence (Q9Z2J6 whole entry): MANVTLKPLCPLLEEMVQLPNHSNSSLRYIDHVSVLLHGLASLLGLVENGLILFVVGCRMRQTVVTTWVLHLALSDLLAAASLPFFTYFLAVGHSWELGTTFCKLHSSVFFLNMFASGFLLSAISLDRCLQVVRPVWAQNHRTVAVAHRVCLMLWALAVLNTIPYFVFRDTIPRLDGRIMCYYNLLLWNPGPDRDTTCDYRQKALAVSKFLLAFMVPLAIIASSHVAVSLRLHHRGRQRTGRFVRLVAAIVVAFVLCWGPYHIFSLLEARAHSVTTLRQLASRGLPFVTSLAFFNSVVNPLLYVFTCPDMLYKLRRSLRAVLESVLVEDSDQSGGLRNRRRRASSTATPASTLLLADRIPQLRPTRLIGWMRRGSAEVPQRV
Description: Inhibition of mouse CRTH2 receptor.

The test system of data set [2] is Mus musculus. The data set can be described thus: Antiallergic activity in house dust mite-induced allergic airway disease BALB/c mouse model assessed as reduction in total cellularity in bronchoalveolar lavage fluid at 40 mg/kg, po after 72 hrs of HDM challenge. The class given is functional, organism-based. More on the design: dose 40 mg/kg. Conditions: Lung. Summed up: (§1)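 BALB/c mice given house dust mite intratracheally via a catheter passed through the vocal cords. Test article 40 mg/kg orally once daily; dexamethasone 1 mg/kg ip once daily as reference. Total and differential BAL cells (eosinophils, macrophages, lymphocytes, neutrophils) counted 72 h after HDM challenge. Mean ± SEM, Mann–Whitney U test.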

Data set [3] in a line: Oral bioavailability in rat at 10 mg/kg. The class given is ADME, organism-based. Conditions: in vivo.
The next data set deals with Cytochrome P450 3A4 (Homo sapiens, UniProt P08684). Description: Inhibition of CYP3A4 (unknown origin). Format: ADME.
Data set [4] is described as follows: Cmax in dog at 10 mg/kg, po. Format: ADME, organism-based, Canis lupus familiaris. More on the design: dose 10 mg/kg, route oral. Conditions: in vivo. The gist of the method: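 Single intravenous dose of 2 mg/kg and single oral dose of 10 mg/kg, given separately, in rat, dog and monkey. Clearance and half-life taken from the iv arm; Cmax from the oral arm.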

The test system of another data set is Ovis aries. Description: Inhibition of allergen-induced mucociliary clearance in sheep assessed as tracheal mucus velocity at 3 mg/kg, iv measured at 8 hrs (reference value: 47%). Format: functional. As to conditions: Trachea. The gist of the method: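 Five sheep received 3 mg/kg iv around allergen challenge. Tracheal mucus velocity measured at 4 h and 8 h and expressed as % of baseline.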

Data set [5] deals with Mus musculus. Description: Antiallergic activity in house dust mite-induced allergic airway disease BALB/c mouse model assessed as reduction in airway inflammation at 40 mg/kg, po qd after 17 days. Format: functional, organism-based. Details: dose 40 mg/kg. The gist of the method:
as §1

Cytochrome P450 3A4, sequence (P08684 whole entry): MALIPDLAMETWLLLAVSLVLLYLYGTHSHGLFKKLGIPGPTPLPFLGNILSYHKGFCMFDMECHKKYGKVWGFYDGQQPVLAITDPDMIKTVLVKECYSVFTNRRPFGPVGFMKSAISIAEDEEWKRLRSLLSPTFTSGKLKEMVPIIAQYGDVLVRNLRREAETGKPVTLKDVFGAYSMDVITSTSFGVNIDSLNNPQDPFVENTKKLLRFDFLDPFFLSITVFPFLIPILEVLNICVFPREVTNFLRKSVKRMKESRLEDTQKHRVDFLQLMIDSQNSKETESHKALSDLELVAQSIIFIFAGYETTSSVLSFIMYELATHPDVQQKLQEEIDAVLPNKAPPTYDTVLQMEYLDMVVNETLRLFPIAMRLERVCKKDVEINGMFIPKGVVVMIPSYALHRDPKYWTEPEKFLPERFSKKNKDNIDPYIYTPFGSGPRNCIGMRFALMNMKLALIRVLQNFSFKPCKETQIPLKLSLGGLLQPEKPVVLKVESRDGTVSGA

In the case of `Cc1c(-c2cn(C(C)C)c(=O)c3ccccc23)c2cc(F)ccc2n1CC(=O)O`, the pIC50 is 8.40 in data set [1] and below 4.00 on Cytochrome P450 3A4. Besides, the inhibition entry in the data set with Mus musculus [2] and in the data set on Mus musculus [5] was “Active” in each case. This compound also returned a bioavailability in data set [3] of 20%. The compound also yielded a Cmax in data set [4] of 2010 ng/mL. The inhibition in vivo at 3 mg/kg in the data set with Ovis aries is 98%.
